These results are taken from PubChem BioAssay AID651654 (Broad Institute, 2012).

SMILES strings stand for the structures. Where “and” joins values, the source holds several entries; their conditions need not be identical. Equal values may be shown once. About 740 (0.21%) of roughly 360,000 compounds were called active.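 How the source made its calls: active means mean lysis activity across replicates of at least 80%, whatever share of replicates individually reach that level; inactive means mean lysis activity below 80%.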 For the sample, actives were picked, then their nearest neighbours and some compounds at random. The source holds several records for some structures; these can differ, active in one and inactive in another.

A short description of the experiment: Cryptococcus neoformans cell lysis inducers, primary screen, AK release luminescence, single concentration (AID 651654). Conditions: C. neoformans lysis, adenylate kinase release luminescence, 4 h; at 15 µM; stronger effect = higher value; normalised: neutral wells 0, clomiphene wells 100. The procedure, abridged:
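Test system: log-phase Cryptococcus neoformans yeast cells; Quantity: yeast cell density of 5 × 10^6 cells/mL; Buffer or medium: YPD; Doses: single compound concentration per well; Timing: 4 h at 37 °C static, read 1 h later; Measured by: AK luminescence; Read-out basis: lysis from increased AK signal; Control set: Clomiphene as positive control.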
Regarding `C[C@H]1CN([C@@H](C)CO)S(=O)(=O)c2ccc(C3=CCCC3)cc2O[C@H]1CN(C)Cc1cccc(C(=O)O)c1`, the lysis activity is 0.868% (inactive).

As to `C[C@@H]1CN([C@@H](C)CO)C(=O)c2cc(NS(=O)(=O)c3cn(C)cn3)ccc2O[C@@H](C)CCCCO[C@@H]1CN(C)Cc1ccncc1`, the lysis activity was -2.55% (inactive).

For `C[C@H](CO)N1C[C@H](C)[C@@H](CN(C)Cc2ccc(Oc3ccccc3)cc2)Oc2cc(-c3ccncc3)ccc2S1(=O)=O`, the lysis activity is -0.269% (inactive).

Take `CCCNC(=O)[C@@H]1[C@@H](CO)[C@@H]2Cn3c(cccc3=O)[C@H]1N2C(=O)Nc1cc(F)ccc1F`: the lysis activity was 92.3% (active).

`C[C@@H]1CCCCO[C@@H](CN(C)S(C)(=O)=O)[C@H](C)CN([C@@H](C)CO)C(=O)c2cc(NS(=O)(=O)c3cccs3)ccc2O1`: the lysis activity is 0.965% (inactive).

Regarding `C[C@@H]1CN([C@@H](C)CO)C(=O)c2cc(NC(=O)CCCN(C)C)ccc2O[C@@H]1CN(C)Cc1ccncc1`, the lysis activity was 5.83% (inactive).

Consider `CO[C@@H]1CN(C)C(=O)c2cc(NC(C)=O)ccc2OC[C@H](C)N(CC2CCCCC2)C[C@@H]1C`, for which the lysis activity is -3.61% (inactive).

`C[C@H](NC(=O)C[C@@H]1C=C[C@H](NC(=O)CN2CCOCC2)[C@H](CO)O1)c1ccccc1`: the lysis activity is 131% (active).

In the case of `CO[C@H]1CN(C)C(=O)c2cc(NC(=O)C3CC3)ccc2OC[C@@H](C)N(Cc2cc(F)ccc2F)C[C@H]1C`, the lysis activity is 0.743% (inactive).

For `C[C@H]1CN([C@@H](C)CO)C(=O)c2cc(NS(C)(=O)=O)ccc2O[C@H]1CN(C)C(=O)Nc1ccc(C(F)(F)F)cc1`, the lysis activity is 2.09% (inactive).

Consider `Cc1noc(C)c1S(=O)(=O)Nc1ccc2c(c1)C(=O)N([C@@H](C)CO)C[C@H](C)[C@H](CN(C)CC1CCCCC1)OCCCC[C@H](C)O2`, for which the lysis activity was 1.9% (inactive).

As to `C[C@@H](NC(=O)C[C@H]1C=C[C@@H](NC(=O)CN2CCOCC2)[C@@H](CO)O1)c1ccccc1`, the lysis activity is 18.8% (inactive).

As for `C[C@H]1CN([C@@H](C)CO)C(=O)c2cccc(NC(=O)Nc3ccccc3)c2O[C@@H]1CN(C)S(=O)(=O)c1ccc(F)cc1`, the lysis activity was -1.52% (inactive).

Turning to `C[C@@H]1CN([C@@H](C)CO)S(=O)(=O)c2ccc(C#Cc3ccc(F)cc3)cc2O[C@H]1CN(C)C(=O)NC1CCCC1`, the lysis activity is 81.9% (active).

Regarding `CO[C@@H]1CN(C)C(=O)c2ccc(NC(=O)Nc3c(C)noc3C)cc2OC[C@@H](C)NC[C@H]1C`, the lysis activity is -0.469% (inactive).

Turning to `C[C@H](CO)N1C[C@H](C)[C@@H](CN(C)C(=O)c2cccc(F)c2)Oc2cc(-c3cncnc3)ccc2S1(=O)=O`, the lysis activity was 4.59% (inactive) and 104% (active) and -0.371% (inactive).

Regarding `CO[C@@H]1CN(C)C(=O)c2ccc(NC(=O)C3CCC3)cc2OC[C@H](C)NC[C@H]1C`, the lysis activity is 1.85% (inactive).

On to `CC(=O)N1[C@H](CO)[C@H](c2ccc(-c3ccccc3)cc2)[C@H]1CNC(=O)C1CC1`, for which the lysis activity was 90.2% (active).

For `CCCN(C)C[C@@H]1OCCCC[C@H](C)Oc2ccc(NS(=O)(=O)c3ccc(C)cc3)cc2C(=O)N([C@H](C)CO)C[C@@H]1C`, the lysis activity is 98.4% (active).

For `Cc1noc(C)c1NC(=O)Nc1ccc2c(c1)C(=O)N([C@@H](C)CO)C[C@H](C)[C@H](CN(C)CC1CCCCC1)O2`, the lysis activity was 80.5% (active).

As for `O=C(C[C@@H]1CC[C@H](NC(=O)Nc2ccc(F)cc2)[C@H](CO)O1)NCc1ccccn1`, the lysis activity was -0.684% (inactive).

For the molecule `Cc1ccc(OCCCC(=O)NC(C)c2ccccc2)c(C)c1` (stereo unspecified), the lysis activity was 3.6% (inactive).

On to `C[C@@H](NC(=O)C[C@H]1CC[C@@H](NC(=O)Cc2ccccn2)[C@@H](CO)O1)c1ccccc1`, for which the lysis activity is 105% (active).

On to `COCC(=O)Nc1ccc2c(c1)OC[C@H](C)N(C(=O)c1ccccn1)C[C@@H](C)[C@H](OC)CN(C)C2=O`, for which the lysis activity is 0.52% (inactive).

For the molecule `O=C(C[C@@H]1C[C@@H]2c3cc(NS(=O)(=O)c4ccc(F)cc4)ccc3O[C@@H]2[C@@H](CO)O1)NCc1ccncc1`, the lysis activity was -3.62% (inactive).

As to `CCC(=O)N1[C@@H]2c3ccc(-c4cccnc4)c(=O)n3C[C@H]1[C@H](CO)[C@H]2C(=O)N1CCc2ccccc2C1`, the lysis activity is -6.94% (inactive).

In the case of `C#CCN1C(Cc2ccccc2)C(=O)O[C@H](C2CCCCC2)[C@@H]1/C=C/C1CC1` (stereo partly specified), the lysis activity was 5.01% (inactive).

As for `CNC[C@H]1Oc2ccc(NS(=O)(=O)c3ccc(F)cc3)cc2C(=O)N([C@@H](C)CO)C[C@@H]1C`, the lysis activity is 3.02% (inactive).

In the case of `CCCNC(=O)N1C[C@H](C)[C@@H](OC)CN(C)C(=O)c2ccc(NS(C)(=O)=O)cc2OC[C@@H]1C`, the lysis activity is 0.827% (inactive).

Regarding `O=C(C[C@@H]1C[C@@H]2c3cc(NS(=O)(=O)c4ccc(F)cc4)ccc3O[C@@H]2[C@@H](CO)O1)N1CCOCC1`, the lysis activity is -1.76% (inactive).

Turning to `CCCC(=O)Nc1ccc2c(c1)C(=O)N(C)[C@@H]1CC[C@H](CC(=O)Nc3cn(C)nc3C)O[C@H]1CO2`, the lysis activity was 6.15% (inactive).

Consider `COc1ccccc1NC(=O)N[C@H]1CC[C@H](CCn2cc(-c3cccnc3)nn2)O[C@@H]1CO`, for which the lysis activity was -0.992% (inactive).

For `Cc1noc(C)c1NC(=O)Nc1ccc2c(c1)C(=O)N([C@@H](C)CO)C[C@H](C)[C@H](CN(C)S(=O)(=O)c1ccc(Cl)cc1)O2`, the lysis activity was 96.2% (active).

For `C[C@H]1CN([C@@H](C)CO)C(=O)c2cc(NS(=O)(=O)c3cn(C)cn3)ccc2O[C@H]1CN(C)CC1CCCCC1`, the lysis activity was -5.59% (inactive).

Consider `C[C@@H]1CN([C@@H](C)CO)C(=O)c2cccc(NC(=O)Nc3ccc(C(F)(F)F)cc3)c2O[C@@H]1CN(C)S(=O)(=O)c1ccc(F)cc1`, for which the lysis activity was 28.4% (inactive).

Consider `O=C(NC[C@@H]1[C@@H](c2ccccc2)[C@H](CO)N1C(=O)C1CCC1)NC1CCCC1`, for which the lysis activity is 94.8% (active).

`C[C@@H]1CCCCO[C@H](CN(C)C(=O)NC2CCCCC2)[C@H](C)CN([C@H](C)CO)C(=O)c2cc(NC(=O)c3ccncc3)ccc2O1`: the lysis activity is -2.46% (inactive).

Regarding `COc1ccc(NC(=O)Nc2ccc3c(c2)C(=O)N([C@H](C)CO)C[C@@H](C)[C@H](CN(C)C(=O)Nc2ccc(C(F)(F)F)cc2)OCCCC[C@@H](C)O3)cc1`, the lysis activity was 1.63% (inactive).

In the case of `Cc1ccc(S(=O)(=O)Nc2ccc3c(c2)C(=O)N([C@@H](C)CO)C[C@H](C)[C@H](CN(C)C(=O)Nc2ccc(C(F)(F)F)cc2)O3)cc1`, the lysis activity was 100% (active).

Turning to `O=C(Nc1ccc(F)cc1)N1C[C@@H]2[C@H](c3ccccc31)[C@H](CO)N2Cc1ccccc1`, the lysis activity is -1.33% (inactive).

On to `COCC#Cc1cnc2c(c1)C(=O)N([C@@H](C)CO)C[C@H](C)[C@@H](CN(C)Cc1ccccc1)O2`, for which the lysis activity was -2.83% (inactive).

As to `C[C@H](CO)N1C[C@H](C)[C@H](CN(C)C)Oc2ncc(C#Cc3ccc(F)cc3)cc2C1=O`, the lysis activity was 5.93% (inactive) and 8.34% (inactive).

Consider `C[C@@H]1CN([C@H](C)CO)C(=O)c2cccc(NS(=O)(=O)c3cn(C)cn3)c2O[C@H]1CN(C)CC1CC1`, for which the lysis activity was -3.67% (inactive).

Turning to `COc1cccc(S(=O)(=O)Nc2ccc3c(c2)[C@@H]2C[C@H](CC(=O)NC4CCCCC4)O[C@H](CO)[C@@H]2O3)c1`, the lysis activity is 116% (active).

Turning to `COc1ccccc1C#Cc1ccc2c(c1)O[C@H](CN(C)Cc1cccnc1)[C@@H](C)CN([C@H](C)CO)S2(=O)=O`, the lysis activity is 3.3% (inactive).

Regarding `CO[C@@H]1CN(C)C(=O)c2cc(NC(=O)c3ccccc3)ccc2OC[C@@H](C)N(C(C)=O)C[C@@H]1C`, the lysis activity was -6.13% (inactive).

As to `O=C(Nc1ccccc1)c1cc2ccccc2[nH]1`, the lysis activity is -9.41% (inactive).

On to `COc1cccc(S(=O)(=O)N2C[C@@H](O)COC[C@H]3O[C@H](CC(=O)N4CCCCC4)CC[C@@H]32)c1`, for which the lysis activity is 52.9% (inactive).

As for `Cc1ccc(OCC(=O)NC(C)c2ccccc2)cc1C` (stereo unspecified), the lysis activity was 204% (active).

As for `Cc1cc(C(=O)Nc2ccc3c(c2)C(=O)N(C)[C@@H]2CC[C@H](CC(=O)NC4CCCC4)O[C@@H]2CO3)no1`, the lysis activity is 3.44% (inactive).

In the case of `CCCNC(=O)C[C@H]1C[C@@H]2c3cc(NC(=O)C4CCOCC4)ccc3O[C@@H]2[C@H](CO)O1`, the lysis activity is 1.8% (inactive).

Turning to `C[C@@H]1CN([C@@H](C)CO)C(=O)c2cccc(NC(=O)C3CC3)c2O[C@@H]1CN(C)C`, the lysis activity is 80.7% (active).

Regarding `CC(C)NC(=O)N[C@H]1CC[C@H](CC(=O)NC2Cc3ccccc3C2)O[C@H]1CO`, the lysis activity was -0.817% (inactive).

As to `O=C(Nc1ccc(F)cc1)N1C[C@H]2[C@@H](c3ccccc31)[C@@H](CO)N2Cc1cocn1`, the lysis activity was 94.8% (active).

In the case of `Cc1noc(C)c1S(=O)(=O)Nc1ccc2c(c1)C(=O)N([C@@H](C)CO)C[C@@H](C)[C@@H](CN(C)Cc1ccccc1)OCCCC[C@H](C)O2`, the lysis activity was 96.8% (active).

As to `C[C@@H]1CN([C@H](C)CO)C(=O)c2cc(NC(=O)CCCN(C)C)ccc2O[C@H]1CN(C)Cc1ccc(C(=O)O)cc1`, the lysis activity is -1.44% (inactive).

With `CO[C@H]1CN(C)C(=O)c2ccc(NC(=O)C3CC3)cc2OC[C@@H](C)N(Cc2ccc(F)cc2)C[C@@H]1C`, the lysis activity is 95.3% (active).

For `Cc1ccc(S(=O)(=O)Nc2ccc3c(c2)C(=O)N([C@H](C)CO)C[C@@H](C)[C@@H](CN(C)S(C)(=O)=O)OCCCC[C@@H](C)O3)cc1`, the lysis activity was -3.44% (inactive).

As to `COc1cccc(NC(=O)N2CC[C@@H]3[C@@H](CO)N(C)c4ccc(-c5cccc(F)c5)cc4[C@@H]32)c1`, the lysis activity is -11.2% (inactive).

Regarding `CO[C@H]1CN(C)C(=O)c2ccc(NC(=O)Cc3ccccc3)cc2OC[C@@H](C)N(C(C)=O)C[C@H]1C`, the lysis activity was 69.9% (inactive).

`C[C@@H]1CCCCO[C@H](CN(C)C(=O)Nc2ccc(C(F)(F)F)cc2)[C@@H](C)CN([C@@H](C)CO)C(=O)c2cc(NC(=O)Nc3cccc4ccccc34)ccc2O1`: the lysis activity is -0.038% (inactive).
